Laboratory results reported in PMC4535313 (Bioorganic & medicinal chemistry letters, 2014).
pIC50: −log10 of the molar value.

Columns and labels:
[1] = Metabolic stability in rat microsomes; format: in vitro ADME
PLD2 = PLD2 (Homo sapiens, UniProt O14939); settings: recently reported inhibitors, Fig. 1; cited from earlier work
PLD1 = target: T1, PLD1 (Homo sapiens, UniProt Q13393); experiment: Cellular PLD1 assay with Calu-1 cells; format: cell-based
T1 sequence (Q13393 1-1074): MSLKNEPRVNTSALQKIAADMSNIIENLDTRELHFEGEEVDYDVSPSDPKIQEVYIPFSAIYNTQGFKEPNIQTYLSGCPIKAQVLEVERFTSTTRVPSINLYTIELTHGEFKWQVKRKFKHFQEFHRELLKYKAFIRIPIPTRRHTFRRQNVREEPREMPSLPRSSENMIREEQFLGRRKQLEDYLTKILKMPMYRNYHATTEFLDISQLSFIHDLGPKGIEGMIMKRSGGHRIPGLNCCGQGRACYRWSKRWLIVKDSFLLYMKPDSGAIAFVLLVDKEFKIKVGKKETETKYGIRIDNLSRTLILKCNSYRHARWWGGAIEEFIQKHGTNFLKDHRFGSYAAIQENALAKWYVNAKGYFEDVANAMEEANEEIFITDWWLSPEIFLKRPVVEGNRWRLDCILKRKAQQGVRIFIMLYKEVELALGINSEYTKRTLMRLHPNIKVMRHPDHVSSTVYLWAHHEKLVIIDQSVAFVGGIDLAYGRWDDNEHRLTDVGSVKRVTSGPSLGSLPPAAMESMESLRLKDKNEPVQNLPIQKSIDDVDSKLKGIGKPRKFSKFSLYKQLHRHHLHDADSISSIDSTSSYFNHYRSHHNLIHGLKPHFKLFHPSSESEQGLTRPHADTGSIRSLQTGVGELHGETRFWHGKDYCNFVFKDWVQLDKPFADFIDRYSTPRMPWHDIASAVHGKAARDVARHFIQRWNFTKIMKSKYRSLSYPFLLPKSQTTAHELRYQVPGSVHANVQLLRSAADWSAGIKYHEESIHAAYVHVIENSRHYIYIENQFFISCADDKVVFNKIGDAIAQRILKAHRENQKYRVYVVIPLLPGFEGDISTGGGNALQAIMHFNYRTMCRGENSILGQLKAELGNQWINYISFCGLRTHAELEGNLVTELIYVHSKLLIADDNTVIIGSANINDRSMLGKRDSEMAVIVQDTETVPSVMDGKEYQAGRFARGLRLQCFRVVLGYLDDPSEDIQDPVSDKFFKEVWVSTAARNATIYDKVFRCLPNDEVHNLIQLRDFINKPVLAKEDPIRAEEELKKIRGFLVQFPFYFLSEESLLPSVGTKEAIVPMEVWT
How it was run: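 Calu-1 cells used for cell-based PLD1 inhibition readout. Each IC50 determined in triplicate.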

Sequence of PLD2 (O14939 whole entry, species assumed): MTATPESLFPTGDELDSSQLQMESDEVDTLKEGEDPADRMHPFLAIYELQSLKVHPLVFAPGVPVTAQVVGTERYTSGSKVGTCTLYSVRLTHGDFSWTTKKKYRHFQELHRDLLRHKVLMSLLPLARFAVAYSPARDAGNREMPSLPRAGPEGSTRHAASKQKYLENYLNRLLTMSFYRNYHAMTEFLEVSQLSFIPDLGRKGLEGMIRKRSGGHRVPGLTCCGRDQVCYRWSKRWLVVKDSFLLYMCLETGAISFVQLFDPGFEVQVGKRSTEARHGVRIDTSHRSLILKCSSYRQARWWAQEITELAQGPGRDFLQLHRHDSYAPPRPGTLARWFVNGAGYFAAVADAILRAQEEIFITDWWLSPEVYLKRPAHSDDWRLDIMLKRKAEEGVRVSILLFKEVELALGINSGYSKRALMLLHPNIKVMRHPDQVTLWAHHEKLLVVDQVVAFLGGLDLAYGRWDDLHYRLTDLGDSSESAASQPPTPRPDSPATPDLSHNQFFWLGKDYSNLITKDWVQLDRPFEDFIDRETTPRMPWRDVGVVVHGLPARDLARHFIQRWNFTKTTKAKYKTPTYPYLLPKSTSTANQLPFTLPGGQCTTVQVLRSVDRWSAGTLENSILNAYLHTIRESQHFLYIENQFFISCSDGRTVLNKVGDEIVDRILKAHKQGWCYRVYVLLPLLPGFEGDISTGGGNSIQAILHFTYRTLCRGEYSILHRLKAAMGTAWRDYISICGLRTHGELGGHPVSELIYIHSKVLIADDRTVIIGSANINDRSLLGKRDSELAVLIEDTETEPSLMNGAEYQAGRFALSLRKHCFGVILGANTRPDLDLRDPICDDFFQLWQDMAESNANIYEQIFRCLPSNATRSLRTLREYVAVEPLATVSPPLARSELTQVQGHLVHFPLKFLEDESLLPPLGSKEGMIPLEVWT

With CC1CC(n2c(=O)[nH]c3ccccc32)CCN1CCNC(=O)c1ccc(F)cc1 (stereo not drawn) [compound 9] as the molecule, how does the Clhep [1] read?
The Clhep was 70 mL/min/kg.

For O=C(NCCN1CCC2(CC1)C(=O)NCN2c1cccc(F)c1)c1ccc(F)c(F)c1 [compound 4], which “fold PLD2 selective” value (PLD2) is on record?
Its value is 53 fold.

With CC(CNC(=O)c1ccc(F)c(F)c1)N1CCC2(CC1)C(=O)NCN2c1ccccc1 (stereo not drawn) [8f] as the molecule, how does the pIC50 (PLD1) read?
The pIC50 was ~6.00.
